From ChEMBL document CHEMBL1136741, “Role of the glycopeptide framework in the antibacterial activity of hydrophobic derivatives of glycopeptide antibiotics” (2003)
Values after ≈ are worked out from the molar mass of the structure shown.

Assays:
[1] = tested on: Staphylococcus epidermidis; test: Antibacterial activity against Staphylococcus epidermis 533 strain; assay type: functional
[2] = tested on: Staphylococcus aureus; test: Antibacterial activity against glycopeptide intermediate resistant Staphylococcus aureus 3798 strain; assay type: functional
Method in brief: (§1)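 MIC by broth microdilution in Mueller Hinton broth following NCCLS procedures. Compounds were dissolved in 10% DMSO in water, then diluted in broth. Final DMSO was 1.28% at 128 µg/mL antibiotic down to 0.0013% at 0.13 µg/mL. Repeat determinations were usually identical and always within 2-fold.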

[3] = tested on: Enterococcus faecalis; test: Antibacterial activity against glycopeptide susceptible Enterococcus faecalis 559 strain; assay type: functional
Method in brief: (§2)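 MIC by broth microdilution in Mueller Hinton broth following NCCLS procedures. Compounds dissolved in 10% DMSO in water, then diluted in broth; test range 128 to 0.13 µg/mL, final DMSO 1.28% to 0.0013% accordingly. Repeat determinations usually identical and always within 2-fold. Strain 533 is a clinical isolate; strain 602 is a clinical S. haemoliticus isolate.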

[4] = tested on: Enterococcus faecium; test: Antibacterial activity against glycopeptide resistant Enterococcus faecium 569 strain; assay type: functional; method in brief: as §1
[5] = tested on: Enterococcus faecalis; test: Antibacterial activity against glycopeptide resistant Enterococcus faecalis 560 strain; assay type: functional; method in brief: as §1
[6] = tested on: Staphylococcus aureus; test: Antibacterial activity against glycopeptide intermediate resistant Staphylococcus aureus 3797 strain; assay type: functional; method in brief: as §1
[7] = tested on: Enterococcus faecium; test: Antibacterial activity against glycopeptide susceptible Enterococcus faecium 568 strain; assay type: functional; method in brief: as §2
[8] = tested on: Staphylococcus haemolyticus; test: Antibacterial activity against Staphylococcus haemolyticus 602 strain

Row | Compound | MIC [1] | MIC [2] | MIC [3] | MIC [4] | MIC [5] | MIC [6] | MIC [7] | MIC [8]
1 | CCCCCCCCCCNC(=O)[C@H]1NC(=O)[C@H]2NC(=O)[C@H](NC(=O)[C@@H]3NC(=O)[C@H](CC(N)=O)NC(=O)[C@H](NC(=O)[C@@H](CC(C)C)NC)[C@H](O)c4ccc(c(Cl)c4)Oc4cc3cc(c4O[C@@H]3O[C@H](CO)[C@@H](O)[C@H](O)[C@H]3O[C@H]3C[C@](C)(N)C(O)[C@H](C)O3)Oc3ccc(cc3Cl)[C@H]2O)c2ccc(O)c(c2)-c2c(O)cc(O)cc21 (some centres not stated) | 0.5 mg/L (≈ 0.315 µM) | 1 mg/L (≈ 0.63 µM) | 0.5 mg/L (≈ 0.315 µM) | 8 mg/L (≈ 5.04 µM) | 8 mg/L (≈ 5.04 µM) | 1 mg/L (≈ 0.63 µM) | 0.5 mg/L (≈ 0.315 µM) | 1 mg/L (≈ 0.63 µM)
2 | CCCCCCCCCCNC(=O)[C@H]1NC(=O)[C@H]2NC(=O)[C@H](NC(=O)[C@@H]3NC(=O)[C@H]4NC(=O)[C@@H](Cc5ccc(c(Cl)c5)Oc5cc3cc(c5O)Oc3ccc(cc3Cl)[C@H]2O)NC(=O)[C@H](N)c2ccc(O)c(c2)Oc2cc(O)cc4c2)c2ccc(O)c(c2)-c2c(O)cc(O)cc21 | 0.13 mg/L (≈ 0.0971 µM) | 1 mg/L (≈ 0.747 µM) | 0.5 mg/L (≈ 0.374 µM) | 4 mg/L (≈ 2.99 µM) | 4 mg/L (≈ 2.99 µM) | 1 mg/L (≈ 0.747 µM) | 0.25 mg/L (≈ 0.187 µM) | 0.5 mg/L (≈ 0.374 µM)
3 | CC(=O)N[C@@H]1[C@H](O[C@@H]2c3ccc(c(Cl)c3)Oc3cc(cc(Oc4ccc(C[C@@H](N)CO)cc4Cl)c3O)[C@@H](N)C(=O)N[C@H]3C(=O)N[C@@H]2C(=O)N[C@H](C(=O)O)c2cc(O)cc(O[C@H]4O[C@H](CO)[C@@H](O)[C@@H](O)[C@@H]4O)c2-c2cc3ccc2O)O[C@@H](CO)[C@@H](O)[C@@H]1O | 64 mg/L (≈ 51 µM) | > 64 mg/L | 64 mg/L (≈ 51 µM) | > 128 mg/L | > 128 mg/L | > 64 mg/L | 32 mg/L (≈ 25.5 µM) | 64 mg/L (≈ 51 µM)
4 | NC(=O)C[C@@H]1NC(=O)[C@H](N)[C@H](O)c2ccc(c(Cl)c2)Oc2cc3cc(c2O)Oc2ccc(cc2)[C@@H](O)[C@@H]2NC(=O)[C@H](NC(=O)[C@@H]3NC1=O)c1ccc(O)c(c1)-c1c(O)cc(O)cc1[C@@H](C(=O)O)NC2=O | > 128 mg/L | > 128 mg/L | > 128 mg/L |  |  | > 128 mg/L | > 128 mg/L | > 128 mg/L
5 | C[C@@H]1O[C@@H](O[C@H]2[C@H](Oc3c4cc5cc3Oc3ccc(cc3Cl)[C@@H](O)[C@@H](N)C(=O)N[C@@H](CC(N)=O)C(=O)N[C@H]5C(=O)N[C@H]3C(=O)N[C@H](C(=O)N[C@H](C(=O)NCc5ccc(-c6ccc(Cl)cc6)cc5)c5cc(O)cc(O)c5-c5cc3ccc5O)[C@H](O[C@H]3C[C@](C)(N)[C@@H](O)[C@H](C)O3)c3ccc(cc3)O4)O[C@H](CO)[C@@H](O)[C@@H]2O)C[C@](C)(N)[C@H]1O | 4 mg/L (≈ 2.45 µM) | 8 mg/L (≈ 4.91 µM) | 4 mg/L (≈ 2.45 µM) | 2 mg/L (≈ 1.23 µM) | 4 mg/L (≈ 2.45 µM) | 8 mg/L (≈ 4.91 µM) | 4 mg/L (≈ 2.45 µM) | 4 mg/L (≈ 2.45 µM)
6 | CCCCCCCCCCNC(=O)[C@H]1NC(=O)[C@H]2NC(=O)[C@H](NC(=O)[C@H](N)c3cc(Oc4ccc(C[C@@H](N)CO)cc4Cl)c(O)c(c3)Oc3ccc(cc3Cl)[C@H]2O[C@@H]2O[C@@H](CO)[C@@H](O)[C@H](O)[C@@H]2NC(C)=O)c2ccc(O)c(c2)-c2c(O[C@H]3O[C@H](CO)[C@@H](O)[C@@H](O)[C@@H]3O)cc(O)cc21 | 16 mg/L (≈ 11.5 µM) | 16 mg/L (≈ 11.5 µM) | 16 mg/L (≈ 11.5 µM) | 16 mg/L (≈ 11.5 µM) | 64 mg/L (≈ 45.9 µM) | 32 mg/L (≈ 22.9 µM) | 16 mg/L (≈ 11.5 µM) | 32 mg/L (≈ 22.9 µM)
7 | CCCCCCCCCCNC(=O)[C@H]1NC(=O)[C@H]2NC(=O)[C@H](NC(=O)[C@@H]3NC(=O)[C@H](CC(N)=O)NC(=O)[C@H](NC(=O)[C@@H](CC(C)C)NC)[C@H](O)c4ccc(c(Cl)c4)Oc4cc3cc(c4O)Oc3ccc(cc3)[C@H]2O)c2ccc(O)c(c2)-c2c(O)cc(O)cc21 | 4 mg/L (≈ 3.2 µM) | 4 mg/L (≈ 3.2 µM) | 4 mg/L (≈ 3.2 µM) | 4 mg/L (≈ 3.2 µM) | 4 mg/L (≈ 3.2 µM) | 4 mg/L (≈ 3.2 µM) | 4 mg/L (≈ 3.2 µM) | 4 mg/L (≈ 3.2 µM)
8 | CN[C@H](CC(C)C)C(=O)N[C@H]1C(=O)N[C@@H](CC(N)=O)C(=O)N[C@H]2C(=O)N[C@H]3C(=O)N[C@H](C(=O)N[C@H](C(=O)NCc4ccc(-c5ccc(Cl)cc5)cc4)c4cc(O)cc(O)c4-c4cc3ccc4O)[C@H](O[C@H]3C[C@](C)(N)[C@@H](O)[C@H](C)O3)c3ccc(cc3)Oc3cc2cc(c3O[C@@H]2O[C@H](CO)[C@@H](O)[C@H](O)[C@H]2O[C@H]2C[C@](C)(N)[C@@H](O)[C@H](C)O2)Oc2ccc(cc2Cl)[C@H]1O | 2 mg/L (≈ 1.14 µM) | 4 mg/L (≈ 2.28 µM) | 2 mg/L (≈ 1.14 µM) | 4 mg/L (≈ 2.28 µM) | 4 mg/L (≈ 2.28 µM) | 4 mg/L (≈ 2.28 µM) | 1 mg/L (≈ 0.569 µM) | 1 mg/L (≈ 0.569 µM)
9 | C[C@@H]1O[C@@H](O[C@H]2[C@H](Oc3c4cc5cc3Oc3ccc(cc3Cl)[C@@H](O)[C@@H](N)C(=O)N[C@@H](CC(N)=O)C(=O)N[C@H]5C(=O)N[C@H]3C(=O)N[C@H](C(=O)N[C@H](C(=O)O)c5cc(O)cc(O)c5-c5cc3ccc5O)[C@H](O[C@H]3C[C@](C)(N)[C@@H](O)[C@H](C)O3)c3ccc(cc3)O4)O[C@H](CO)[C@@H](O)[C@@H]2O)C[C@](C)(N)[C@H]1O | 16 mg/L (≈ 11.2 µM) | 64 mg/L (≈ 44.7 µM) | 16 mg/L (≈ 11.2 µM) | > 128 mg/L | > 128 mg/L | 64 mg/L (≈ 44.7 µM) | 16 mg/L (≈ 11.2 µM) | 16 mg/L (≈ 11.2 µM)
10 | CCCCCCCCCCNC(=O)[C@H]1NC(=O)[C@H]2NC(=O)[C@H](NC(=O)[C@@H]3NC(=O)[C@H](CC(N)=O)NC(=O)[C@H](N)[C@H](O)c4ccc(c(Cl)c4)Oc4cc3cc(c4O[C@@H]3O[C@H](CO)[C@@H](O)[C@H](O)[C@H]3O[C@H]3C[C@](C)(N)[C@@H](O)[C@H](C)O3)Oc3ccc(cc3)[C@H]2O[C@H]2C[C@](C)(N)[C@@H](O)[C@H](C)O2)c2ccc(O)c(c2)-c2c(O)cc(O)cc21 | 0.5 mg/L (≈ 0.318 µM) | 8 mg/L (≈ 5.1 µM) | 2 mg/L (≈ 1.27 µM) | 2 mg/L (≈ 1.27 µM) | 4 mg/L (≈ 2.55 µM) | 4 mg/L (≈ 2.55 µM) | 2 mg/L (≈ 1.27 µM) | 1 mg/L (≈ 0.637 µM)
11 | CCCCCCCCCCNC(=O)[C@H]1NC(=O)[C@H]2NC(=O)[C@H](NC(=O)[C@@H]3NC(=O)[C@H](CC(N)=O)NC(=O)[C@H](N)[C@H](O)c4ccc(c(Cl)c4)Oc4cc3cc(c4O)Oc3ccc(cc3)[C@H]2O)c2ccc(O)c(c2)-c2c(O)cc(O)cc21 | 16 mg/L (≈ 14.3 µM) | 32 mg/L (≈ 28.5 µM) | 64 mg/L (≈ 57.1 µM) | 64 mg/L (≈ 57.1 µM) | > 128 mg/L | 32 mg/L (≈ 28.5 µM) | 64 mg/L (≈ 57.1 µM) | 64 mg/L (≈ 57.1 µM)
12 | CN[C@H](CC(C)C)C(=O)N[C@H]1C(=O)N[C@@H](CC(N)=O)C(=O)N[C@H]2C(=O)N[C@H]3C(=O)N[C@H](C(=O)N[C@H](C(=O)NCc4ccc(-c5ccc(Cl)cc5)cc4)c4cc(O)cc(O)c4-c4cc3ccc4O)[C@H](O)c3ccc(cc3)Oc3cc2cc(c3O)Oc2ccc(cc2Cl)[C@H]1O | 4 mg/L (≈ 3.06 µM) | 8 mg/L (≈ 6.11 µM) | 8 mg/L (≈ 6.11 µM) | 8 mg/L (≈ 6.11 µM) | 8 mg/L (≈ 6.11 µM) | 8 mg/L (≈ 6.11 µM) | 8 mg/L (≈ 6.11 µM) | 8 mg/L (≈ 6.11 µM)
13 | CCCCCCCCCCNC(=O)[C@H]1NC(=O)[C@H]2NC(=O)[C@H](NC(=O)[C@@H]3NC(=O)[C@H](CC(N)=O)NC(=O)[C@H](NC(=O)[C@@H](CC(C)C)NC)[C@H](O)c4ccc(c(Cl)c4)Oc4cc3cc(c4O[C@@H]3O[C@H](CO)[C@@H](O)[C@H](O)[C@H]3O[C@H]3C[C@](C)(N)[C@@H](O)[C@H](C)O3)Oc3ccc(cc3)[C@H]2O[C@H]2C[C@](C)(N)[C@@H](O)[C@H](C)O2)c2ccc(O)c(c2)-c2c(O)cc(O)cc21 | 0.13 mg/L (≈ 0.0766 µM) | 4 mg/L (≈ 2.36 µM) | 1 mg/L (≈ 0.589 µM) | 2 mg/L (≈ 1.18 µM) | 4 mg/L (≈ 2.36 µM) | 4 mg/L (≈ 2.36 µM) | 0.5 mg/L (≈ 0.295 µM) | 0.13 mg/L (≈ 0.0766 µM)
14 | CN[C@H](CC(C)C)C(=O)N[C@H]1C(=O)N[C@@H](CC(N)=O)C(=O)N[C@H]2C(=O)N[C@H]3C(=O)N[C@H](C(=O)N[C@H](C(=O)O)c4cc(O)cc(O)c4-c4cc3ccc4O)[C@H](O)c3ccc(c(Cl)c3)Oc3cc2cc(c3O[C@@H]2O[C@H](CO)[C@@H](O)[C@H](O)[C@H]2O[C@H]2C[C@](C)(N)[C@H](O)[C@H](C)O2)Oc2ccc(cc2Cl)[C@H]1O [VANCOMYCIN] |  | 8 mg/L (≈ 5.52 µM) | 1 mg/L (≈ 0.69 µM) | > 128 mg/L | > 128 mg/L | 16 mg/L (≈ 11 µM) |  | 
